The values that follow come from ChEMBL document CHEMBL2321652, “Design and synthesis of HIV-1 protease inhibitors for a long-acting injectable drug application” (Bioorg Med Chem Lett, 2013).

By solubility is commonly meant the dissolved amount per volume that the medium holds. A lower solubility goes with little dissolved substance. As a reminder, the bioavailability is the share of a dose that reaches the circulation, judged against a reference dose that is usually intravenous. The low end stands for poor availability, the high end for good availability. Broadly, the clearance is the rate of elimination divided by the concentration. High values mean a high capacity for elimination, low ones a low capacity for elimination. What is called pEC50 is −log10 of the EC50, conventionally taken in molar units. For orientation: CC50 means the concentration that lowers cell viability or growth by half. Higher therefore signals better tolerance by the cells.

Each structure is given as a SMILES string. pEC50: −log10 of the molar value.

Data set [1] can be described thus: Aqueous solubility of the compound in crystalline polymorphic form. In kind it is physicochemical.
A short description of data set [2]: Bioavailability in rat at 50 mg/mL formulated with 25 mg/mL of poloxamer 338 and sucrose in water administered intramuscularly measured after 1 month. In kind it is ADME, organism-based. The settings on record: in vivo, im. The procedure, abridged: (§1)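 Nanosuspension depot given by a single intramuscular injection in rats. Blood is sampled at regular intervals over two months. Absolute bioavailability is assessed after 1 month of sampling as ((AUC_IM × dose_IV)/(AUC_IV × dose_IM)) × 100, relative to intravenous dosing.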

The nature of data set [3]: Bioavailability in rat at 50 mg/mL formulated with Vit-E TPGS, DSPG and sucrose in water administered intramuscularly measured after 1 month. In kind it is ADME, organism-based. The settings on record: in vivo, im. The essentials: as §1
Data set [4] can be described thus: Bioavailability in rat at 100 mg/mL formulated with polysorbate 20 and NaCl in water administered intramuscularly measured after 1 month. The settings on record: in vivo, im. The format is ADME, organism-based. The procedure, abridged:
as §1

The nature of data set [5]: Drug metabolism in human liver microsomes at 1 uM after 15 mins. The format is ADME, Microsome. The settings on record: read-out: Drug metabolism. The essentials:
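Human liver microsome incubation at 37 °C for 15 min with compound at 1 µM; turnover expressed as percent of compound metabolized.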
For orientation: Microsomes from liver hold many membrane-bound enzymes, among them those of drug oxidation.

Data set [6] is described as follows: Plasma clearance in rat at 2 mg/kg, iv. In kind it is ADME, organism-based. More on the design: dose 2 mg/kg, route intravenous. The essentials:
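Single intravenous dose of 2 mg/kg in rats. The formulation is typically 1 mg/mL in PEG400/ethanol/saline (70/20/10). Clearance values are averages from two or three animals. High is >3 L/h/kg (>70% liver blood flow) and low is <1.3 L/h/kg (<30%).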

Data set [7] relates to Human immunodeficiency virus 1. Briefly: Selectivity ratio of EC50 for Human immunodeficiency virus 1 3B clinical isolate harboring L10I/K20R/M36I/G48V/ I62V/A71V/V82A/I93L protease mutant to EC50 for wild type Human immunodeficiency virus 1 3B. In kind it is functional.
The test system of data set [8] is Human immunodeficiency virus 1. Briefly: Selectivity ratio of EC50 for Human immunodeficiency virus 1 3B clinical isolate harboring L10I/I13V/M46I/I50V/L63P/L76V protease mutant to EC50 for wild type Human immunodeficiency virus 1 3B. The format is functional.
For data set [9], the system named is Human immunodeficiency virus 1. As to the kind of experiment: Selectivity ratio of EC50 for Human immunodeficiency virus 1 3B clinical isolate harboring L10I/M46I/I64V/I84V/L90M/I93L protease mutant to EC50 for wild type Human immunodeficiency virus 1 3B. The format is functional.
Data set [10] concerns Human immunodeficiency virus 1. As to the kind of experiment: Antiviral activity against Human immunodeficiency virus 1 3B clinical isolate harboring L10I/K20R/M36I/G48V/ I62V/A71V/V82A/I93L protease mutant infected in human MT4 cells assessed as inhibition of viral replication. In kind it is functional, organism-based. The essentials: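 Each assay run in quadruplicate. Values are averages of at least two independent experiments, typically three to four. Cytotoxicity (CC50) was measured in parallel in MT4 cells.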

Data set [11] relates to Human immunodeficiency virus 1. Briefly: Antiviral activity against Human immunodeficiency virus 1 3B clinical isolate harboring L10I/I13V/M46I/I50V/L63P/L76V protease mutant infected in human MT4 cells assessed as inhibition of viral replication. In kind it is functional, organism-based. The procedure, abridged:
(§2)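 Inhibition of replication in MT4 cells infected with protease-mutant HIV-1 clinical isolates, reported as EC50. Each assay run in quadruplicate. Values are averages of at least two independent experiments, typically three to four. Cytotoxicity (CC50) was measured in parallel in MT4 cells.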

The subject of data set [12] is Human immunodeficiency virus 1. Briefly: Antiviral activity against Human immunodeficiency virus 1 3B clinical isolate harboring L10I/M46I/I64V/I84V/L90M/I93L protease mutant infected in human MT4 cells assessed as inhibition of viral replication. The format is functional, organism-based. The essentials: as §2
The nature of data set [13]: Cytotoxicity against human MT4 cells. In kind it is cell-based.
Data set [14] concerns Human immunodeficiency virus 1. Briefly: Antiviral activity against wild type Human immunodeficiency virus 1 3B infected in human MT4 cells assessed as inhibition of viral replication. In kind it is functional, organism-based. The procedure, abridged: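 EC50 values are averages of at least two independent experiments (typically three to four), each run in quadruplicate. For the serum-shifted line, the same antiviral assay includes 50% human serum, used as a functional measure of plasma protein binding.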

Data set [15] relates to Human immunodeficiency virus 1. As to the kind of experiment: Antiviral activity against wild type Human immunodeficiency virus 1 3B infected in human MT4 cells assessed as inhibition of viral replication in presence of 50% human serum.
Data set [16] can be described thus: Bioavailability in rat at 100 mg/mL formulated with 25 mg/mL of polysorbate 20 and 9 mg/mL of NaCl in water administered intramuscularly measured after 1 month. The format is ADME, organism-based. The settings on record: in vivo, im. The essentials: as §1
The nature of data set [17]: Bioavailability in rat at 50 mg/mL formulated with Vit-E TPGS in water administered intramuscularly measured after 1 month. In kind it is ADME, organism-based. The settings on record: in vivo, im. The procedure, abridged:
as §1

A short description of data set [18]: Bioavailability in rat at 50 mg/mL formulated with 12.5 mg/mL of poloxamer 338 and sucrose in water administered intramuscularly measured after 1 month. The format is ADME, organism-based. The settings on record: in vivo, im. The essentials:
as §1

Take `COC(=O)N[C@H](C(=O)N[C@@H](Cc1ccc(-c2ccc(N(C)C)nc2)cc1)[C@@H](O)C[C@@H](Cc1ccccc1F)C(=O)N[C@H]1c2cc(F)cc(Cl)c2OC[C@H]1O)C(C)(C)C`: the solubility in data set [1] is below 100 µg/mL. For the same compound, the bioavailability at 1 month in [2] turned out to be 5%; in data set [3], 12%; in data set [4] it was 3%. Further, the metabolised at 0.25 h, 1 µM in data set [5] was determined as 22%. The same compound showed a clearance in data set [6] of 13.3 mL/min/kg. The “Ratio EC50” value in data set [7], in [8] and in data set [9] was below 1 throughout. For the same compound, the pEC50 was 9.10 in data set [10]; 9.05 in [11]; 8.89 in data set [12]; 8.77 in data set [14]; 8.22 in data set [15]. The same compound returned a CC50 in data set [13] above 10000 nM.

For `COC(=O)N[C@H](C(=O)N[C@@H](Cc1ccc(-c2ccc(OC)nc2)cc1)[C@@H](O)C[C@@H](Cc1ccccc1F)C(=O)N[C@H]1[C@H](C)CCC[C@H]1O)C(C)(C)C`, the solubility in data set [1] was below 100 µg/mL. The bioavailability at 1 month in data set [16] is above 100%. Moreover, in data set [5], the metabolised at 0.25 h, 1 µM turned out to be 99%. Further, the clearance in data set [6] was 90 mL/min/kg. In addition, the “Ratio EC50” value in data set [7], in [8] and in data set [9] was below 1 throughout. In addition, the pEC50 in [10] was 9.30; in data set [11], 9.52; in data set [14], 9.10; in [15] it was 8.70. In [13], the CC50 was above 10000 nM.

For the compound `COC(=O)N[C@H](C(=O)N[C@@H](Cc1ccc(-c2ccc(OC)nc2)cc1)[C@@H](O)C[C@@H](Cc1ccccc1F)C(=O)N[C@H]1c2ccsc2CC[C@H]1O)C(C)(C)C`, the solubility in data set [1] is below 100 µg/mL. Also, the bioavailability at 1 month was 100% in data set [17] and above 100% in [18]. Further, the metabolised at 0.25 h, 1 µM in data set [5] came to 91%. Moreover, in data set [6], the clearance is 80 mL/min/kg. The “Ratio EC50” value in data set [7], in [8] and in data set [9] was below 1 in each case. In addition, the pEC50 in data set [10] is 9.40; in data set [11] it was 9.22; in data set [12], 9.05; in [14] it was 8.96; in data set [15], 8.43. In data set [13], the CC50 was above 10000 nM.
